This is an account of results in ChEMBL document CHEMBL1124054, “Synthesis and biological activity of ketomethylene-containing nonapeptide analogues of snake venom angiotensin converting enzyme inhibitors” (J Med Chem, 1988).

Non-standard residues stand in square brackets, D forms with d. Residues, ends and D or L forms follow the SMILES beside them. pGlu = O=C1CC[C@@H](C(=O)O)N1; Nle = CCCC[C@H](N)C(=O)O

For test [1], the target named is Angiotensin-converting enzyme (Oryctolagus cuniculus) (UniProt P12822). Kind of test: Inhibition of Angiotensin I converting enzyme from rabbit lung. As to conditions: read-out: I50.
Test [2] deals with T1, Angiotensin-converting enzyme (Rattus norvegicus, UniProt P47820).
T1 sequence (P47820 whole entry): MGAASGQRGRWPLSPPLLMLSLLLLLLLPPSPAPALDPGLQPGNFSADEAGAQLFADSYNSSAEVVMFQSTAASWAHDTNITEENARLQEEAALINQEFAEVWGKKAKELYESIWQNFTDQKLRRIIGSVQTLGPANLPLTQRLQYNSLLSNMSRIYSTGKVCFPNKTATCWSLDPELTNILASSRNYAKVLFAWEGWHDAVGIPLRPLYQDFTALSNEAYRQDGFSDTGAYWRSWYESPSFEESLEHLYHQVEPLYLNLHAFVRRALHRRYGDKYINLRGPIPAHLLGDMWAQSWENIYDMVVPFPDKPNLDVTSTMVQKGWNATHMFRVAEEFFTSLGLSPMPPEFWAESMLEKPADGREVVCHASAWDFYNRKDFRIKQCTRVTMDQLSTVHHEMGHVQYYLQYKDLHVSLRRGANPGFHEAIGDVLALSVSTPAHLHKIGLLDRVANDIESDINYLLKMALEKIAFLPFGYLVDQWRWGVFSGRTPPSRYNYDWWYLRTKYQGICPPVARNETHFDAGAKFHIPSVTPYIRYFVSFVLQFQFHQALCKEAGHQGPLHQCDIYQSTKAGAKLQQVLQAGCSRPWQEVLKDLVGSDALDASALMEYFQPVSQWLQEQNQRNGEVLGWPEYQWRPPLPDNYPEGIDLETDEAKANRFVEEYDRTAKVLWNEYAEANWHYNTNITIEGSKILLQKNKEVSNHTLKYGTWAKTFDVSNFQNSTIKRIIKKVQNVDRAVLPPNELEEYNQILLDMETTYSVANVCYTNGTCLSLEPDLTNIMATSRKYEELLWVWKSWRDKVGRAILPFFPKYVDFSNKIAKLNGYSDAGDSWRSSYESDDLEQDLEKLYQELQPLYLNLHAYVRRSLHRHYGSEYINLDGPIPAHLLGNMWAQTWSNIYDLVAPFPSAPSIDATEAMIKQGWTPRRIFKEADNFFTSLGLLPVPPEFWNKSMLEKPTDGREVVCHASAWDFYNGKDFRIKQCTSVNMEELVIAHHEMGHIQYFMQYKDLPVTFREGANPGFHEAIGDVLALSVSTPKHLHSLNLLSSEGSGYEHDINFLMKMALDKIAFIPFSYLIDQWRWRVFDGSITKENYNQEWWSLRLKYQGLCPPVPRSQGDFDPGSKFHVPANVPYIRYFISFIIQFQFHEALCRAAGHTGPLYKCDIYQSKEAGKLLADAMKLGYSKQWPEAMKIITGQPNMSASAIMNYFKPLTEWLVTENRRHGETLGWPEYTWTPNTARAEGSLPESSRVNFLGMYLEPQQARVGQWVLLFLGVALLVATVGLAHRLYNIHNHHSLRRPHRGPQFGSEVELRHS
Put plainly: Inhibition of Angiotensin I converting enzyme in normotensive rat. As to conditions: read-out: I50 (converted). It is filed as functional.

Test [3] deals with Rattus norvegicus. Put plainly: Inhibition of angiotensin I induced blood pressure in normotensive anesthetized rats at 3 ug/kg (i.v.) for 5 min. It is filed as functional. In outline: (§1)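 Male Sprague-Dawley normotensive rats (290-540 g), pentobarbital-anesthetized (50 mg/kg ip), intubated. Jugular vein cannulated for iv dosing and carotid artery for blood pressure. Control pressor response to angiotensin I (175 ng/kg iv) taken after vehicle (1 mL/kg). Compound given iv in distilled water or 5% sodium bicarbonate. Angiotensin I challenge repeated at 1.5 to 75 min, rise in pressure compared with control.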

The test system of test [4] is Rattus norvegicus. Put plainly: Inhibition of angiotensin I induced blood pressure in normotensive anesthetized rats at 100 ug/kg (i.v.) for 5 min. It is filed as functional. In outline: as §1
Test [5] has as its system Rattus norvegicus. Put plainly: Inhibition of angiotensin I induced blood pressure in normotensive anesthetized rats at 3 ug/kg (i.v.) for 1.5 min. It is filed as functional. In outline: as §1
For test [6], the system named is Rattus norvegicus. Kind of test: Inhibition of angiotensin I induced blood pressure in normotensive anesthetized rats at 100 ug/kg (i.v.) for 60 min. It is filed as functional. In outline: as §1
The subject of test [7] is Rattus norvegicus. Kind of test: Inhibition of angiotensin I induced blood pressure in normotensive anesthetized rats at 30 ug/kg (i.v.) for 1.5 min. It is filed as functional. In outline: as §1
The subject of test [8] is Rattus norvegicus. Kind of test: Inhibition of angiotensin I induced blood pressure in normotensive anesthetized rats at 30 ug/kg (i.v.) for 30 min. It is filed as functional. In outline:
as §1

The subject of test [9] is Rattus norvegicus. Kind of test: Inhibition of angiotensin I induced blood pressure in normotensive anesthetized rats at 3 ug/kg (i.v.) for 10 min. It is filed as functional. In outline:
as §1

In test [10] the test system is Rattus norvegicus. Put plainly: Inhibition of angiotensin I induced blood pressure in normotensive anesthetized rats at 100 ug/kg (i.v.) for 1.5 min. It is filed as functional. In outline:
as §1

Test [11] relates to Rattus norvegicus. Put plainly: Inhibition of angiotensin I induced blood pressure in normotensive anesthetized rats at 100 ug/kg (i.v.) for 30 min. It is filed as functional. In outline:
as §1

Test [12] relates to Rattus norvegicus. Put plainly: Inhibition of angiotensin I induced blood pressure in normotensive anesthetized rats at 100 ug/kg (i.v.) for 75 min. It is filed as functional. In outline: as §1
The test system of test [13] is Rattus norvegicus. Put plainly: Inhibition of angiotensin I induced blood pressure in normotensive anesthetized rats at 30 ug/kg (i.v.) for 5 min. It is filed as functional. In outline: as §1
Test [14] relates to Rattus norvegicus. Put plainly: Inhibition of angiotensin I induced blood pressure in normotensive anesthetized rats at 30 ug/kg (i.v.) for 10 min. It is filed as functional. In outline: as §1
Test [15] deals with Rattus norvegicus. Kind of test: Inhibition of angiotensin I induced blood pressure in normotensive anesthetized rats at 100 ug/kg (i.v.) for 10 min. It is filed as functional. In outline: as §1

With `CC[C@H](C)[C@H](NC(=O)[C@H](CCC(N)=O)NC(=O)[C@@H]1CCCN1C(=O)CNC(=O)[C@@H]1CCCN1C(=O)[C@H](Cc1c[nH]c2ccccc12)NC(=O)[C@@H]1CCC(=O)N1)C(=O)N1CCC[C@H]1C(=O)N1CCC[C@H]1C(=O)O` ([pGlu]WPGPQIPP-OH), in [1], the IC50 came to 1900 nM.
For the compound `C[C@H](NC(=O)[C@H](Cc1ccccc1)NC(=O)[C@H](CCCCN)NC(=O)[C@@H]1CCCN1C(=O)[C@H](CCCN=C(N)N)NC(=O)[C@@H]1CCCN1C(=O)[C@H](Cc1c[nH]c2ccccc12)NC(=O)[C@@H]1CCC(=O)N1)C(=O)N1CCC[C@H]1C(=O)O` ([pGlu]WPRPKFAP-OH), the IC50 in test [1] was found to be 50 nM.
For the compound `CC[C@H](C)[C@H](NC(=O)[C@H](CCC(N)=O)NC(=O)[C@@H]1CCCN1C(=O)[C@H](CCCN=C(N)N)NC(=O)[C@@H]1CCCN1C(=O)[C@H](Cc1ccc(O)cc1)NC(=O)[C@@H]1CCC(=O)N1)C(=O)N1CCC[C@H]1C(=O)N1CCC[C@H]1C(=O)O` ([pGlu]YPRPQIPP-OH), the IC50 in test [1] stood at 2600 nM.
Take `CCCC[C@H](NC(=O)[C@@H]1CCC(=O)N1)C(=O)N[C@@H](Cc1ccccc1)C(=O)N[C@@H](C)C(=O)N1CCC[C@H]1C(=O)O` ([pGlu][Nle]FAP-OH): in test [2], the IC50 was 359 nM.
As for `C[C@H](CS)C(=O)N1CCC[C@H]1C(=O)O` [CAPTOPRIL], the Inhibition over time in the test on Rattus norvegicus [3] was determined as 8.3%; with Rattus norvegicus [4], 83.5%; in the test with Rattus norvegicus [5] it was 18.7%; with Rattus norvegicus [6], 1.8%; in the test with Rattus norvegicus [7] it was 78.3%; in the test with Rattus norvegicus [8] it was 0%. In addition, the Inhibition over time in the test with Rattus norvegicus [9] was determined as 0%; in the test on Rattus norvegicus [10], 71.5%; in the test with Rattus norvegicus [11] it was 27.3%; in the test with Rattus norvegicus [12], 0%; in the test on Rattus norvegicus [13], 60.5%; in the test on Rattus norvegicus [14], 8.3%. In the test on Rattus norvegicus [15], this compound returned an Inhibition over time of 51.1%.
Regarding `CC[C@H](C)[C@H](NC(=O)[C@H](CCC(N)=O)NC(=O)[C@@H]1CCCN1C(=O)[C@H](CCCNC(=N)N)NC(=O)[C@@H]1CCCN1C(=O)[C@H](Cc1c[nH]c2ccccc12)NC(=O)[C@@H]1CCC(=O)N1)C(=O)N1CCC[C@H]1C(=O)N1CCC[C@H]1C(=O)O` [TEPROTIDE], the IC50 in test [1] worked out at 1100 nM.
